Experimental data reported in PMC11244656 (International journal of pharmaceutics, 2021).

Legend:
human plasma-derived CM = assay: CM association assay with human plasma-derived CM; format: in vitro ADME; settings: 1.75 μM, TG 1 mg/mL, 37°C, 1 hour, n = 9
Procedure, shortened: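 Chylomicrons came from volunteers on no medicines in the prior week, 3–4 h after a high-fat meal. Blood in K2-EDTA was centrifuged (1,160 g, 15°C, 10 min), then the plasma was ultracentrifuged (268,350 g, 15°C, 35 min). The top CM layer was diluted in PBS to 1 mg/mL TG (enzymatic kit) and held at 4°C ≤24 h. It was spiked to 1.75 μM final, stirred 1 h at 37°C and re-isolated.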

[1] = Pharmacokinetic study in rats; format: in vivo; settings: male, Sprague Dawley, rat, plasma
Procedure, shortened: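 Male Sprague Dawley rats (275–300 g) had jugular vein cannulas placed under isoflurane, recovered 2 nights and were fasted up to 16 h. IV bolus was given in propylene glycol–water–ethanol (70:20:10). Oral gavage used the same vehicle or sesame oil. Plasma was sampled to 24 h and assayed by HPLC-UV (263 nm, internal standard, 5–15000 ng/mL). Non-compartmental analysis; n = 5 IV, 3 or 6 oral.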

[2] = system: artificial CM-like emulsion (Intralipid); assay: CM association assay with artificial CM-like emulsion; format: in vitro ADME; settings: 1.75 μM, TG 1 mg/mL, 37°C, 1 hour, n = 22
Procedure, shortened: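 Intralipid 20% was diluted in PBS to 1 mg/mL triglyceride. A 2 mL volume was spiked from a 1 mg/mL propylene glycol–ethanol (99:1) stock to give 1.75 μM final. It was stirred at 170 rpm, 37°C, for 1 h. The emulsion was then re-isolated by density gradient ultracentrifugation and drug content measured by HPLC-UV.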

[3] = rats, lipid-free formulation; cited from earlier work
[4] = Biodistribution study to mesenteric lymph and MLNs in rats; format: in vivo; settings: rat, oral 5 mg/kg; for levels in MLNs compared to plasma: tmax-1h and tmax

In the case of `CCC[C@@]1(CCc2ccccc2)CC(O)=C([C@H](CC)c2cccc(NS(=O)(=O)c3ccc(C(F)(F)F)cn3)c2)C(=O)O1` [TPV, tipranavir], the “association with natural human plasma-derived CM” value (human plasma-derived CM) is reported as 66.7%, the C0 ([1]; iv, 1 mg/kg) is reported as 17600 ng/mL and the Vd ([1]; iv, 1 mg/kg) is reported as 0.903 ± 0.204 L/kg. For the same compound, the clearance ([1]; iv, 1 mg/kg) was 4.55 mL/min/kg, the Tmax ([1]; po, 5 mg/kg) was 3 h and the “association with artificial CM-like emulsion (Intralipid)” value [2] was 31.6%. For the same compound, the oral bioavailability [3] was 30%, the “concentration in mesenteric lymph fluid compared to plasma” value ([4]; LCT-based formulation, tmax-1h (2 h) and tmax (3 h)) was “three-fold higher” and the “levels in MLNs compared to plasma” value ([4]; LCT-based formulation) was “comparable”. The “levels in MLNs compared to plasma” value ([4]; lipid-free formulation) was “comparable”.
